According to article PMC8157486 (Chemical Science, 2020):
Entries after “also recorded” stand apart in the source; their conditions may differ. Bridge positions count the residues as written; N and C are the ends. Square brackets hold non-standard residues; d marks the D form. Triazole bridges read from a SMILES are 1,4-linked. Peptide text beside a SMILES is read from it. * marks the point of attachment. Biotin = O=C1N[C@H]2[C@H](CS[C@H]2CCCCC(=O)*)N1; Lys(N3) = [N-]=[N+]=NCCCC[C@H](N)C(=O)O; PEG5 = NCCOCCOCCOCCOCCOCCC(=O)O; Pra = C#CC[C@H](N)C(=O)O

Key:
[1] = biological target: T1, full-length recombinant MrkA protein (Klebsiella pneumoniae, UniProt P12267); experiment: Sandwich ELISA: immobilised biotinylated PCC captures full-length MrkA; assay type: binding
T1 sequence (P12267 23-202): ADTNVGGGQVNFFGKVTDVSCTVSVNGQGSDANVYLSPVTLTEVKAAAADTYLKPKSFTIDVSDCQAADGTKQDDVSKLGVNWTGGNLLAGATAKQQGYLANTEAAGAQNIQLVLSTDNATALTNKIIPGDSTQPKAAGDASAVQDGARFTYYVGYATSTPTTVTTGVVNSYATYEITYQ
Outline: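 NeutrAvidin-coated wells were loaded with 2 μM biotinylated PCC (2 h, room temperature), then blocked overnight in 5% milk at 4 °C. Recombinant MrkA (N-terminal 6xHis-SUMO tag) was titrated for 1 h, followed by rabbit anti-His pAb (1:5000, 1 h) and anti-rabbit HRP (1:2000, 1 h). Peroxidase substrate developed for 1–40 min and was quenched with 1 M H2SO4.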

[2] = system: MrkA-producing multidrug-resistant K. pneumoniae (strains BAA 1705 & 2146); experiment: Whole-cell ELISA, biotinylated PCC binding; assay type: cell-based, Klebsiella pneumoniae; settings: Fig. 5C; for binding selectivity towards MrkA-expressing K. pneumoniae cells versus non-target bacteria: whole-cell ELISA versus E. coli and S. Typhimurium; for whole-cell ELISA signal (SAv-HRP, 450 nm): biotinylated PCC at 5 μM
Outline: (§1)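 10^8 bacteria per test, from overnight cultures at 37 °C with shaking in G-CAA (promotes MrkA) or LB medium. Blocked in PBS-1% BSA (1 h, 37 °C), then incubated with biotinylated PCC in PBS-BSA (1 h, 37 °C). Washed thrice, then streptavidin-HRP (1:1000, 1 h, 37 °C). Developed with TMB, quenched with 2 N H2SO4, absorbance read at 450 nm.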

[3] = system: Salmonella enterica serovar Typhimurium (S. Typhimurium); experiment: Whole-cell ELISA, biotinylated PCC binding; assay type: cell-based; settings: biotinylated PCC at 5 μM; does not express MrkA; Fig. 5C
Outline: as §1

[4] = system: K. pneumoniae cells (strain BAA 1705); experiment: Whole-cell ELISA on cells cultured in G-CAA media or LB; assay type: cell-based, Klebsiella pneumoniae; settings: biotinylated PCC at 50 μM; Fig. S7B
[5] = system: wild type MrkA-expressing KPPR1 cells (ATCC 43816); experiment: Whole-cell ELISA, biotinylated PCC binding; assay type: cell-based, Klebsiella pneumoniae; settings: biotinylated PCC at 5 μM down to 5 nM; cells cultured in G-CAA media; 1 h 37 °C
Outline: as §1

[6] = system: MrkA-knockout KPPR1 cells; experiment: Whole-cell ELISA, biotinylated PCC binding; assay type: cell-based, Klebsiella pneumoniae; settings: mrkA (with mrkB and mrkC) knocked out
Outline: as §1

[7] = system: Escherichia coli (E. coli); experiment: Whole-cell ELISA, biotinylated PCC binding; assay type: cell-based; settings: biotinylated PCC at 5 μM; does not express MrkA; Fig. 5C
Outline: as §1

[8] = system: K. pneumoniae cells (strain BAA 2146); experiment: Flow cytometry antibody recruitment; assay type: cell-based, Klebsiella pneumoniae; settings: >18 000 single cells
Outline: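 Cells grown overnight in G-CAA medium, washed, and incubated with DNP-conjugated PCC. After a wash they were stained with Alexafluor488-labelled anti-DNP antibody, washed, resuspended in PBS and held 2 d at 4 °C. Cytometer calibrated with 3.5 μm fluorescent beads. Excitation 488 nm, emission 530 nm. Gated on single cells, with an unstained FMO control setting the DNP+ gate.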

[9] = system: K. pneumoniae cells (strain BAA 1705); experiment: Gentamicin protection assay: phagocytosis and opsonophagocytic killing; assay type: cell-based, Klebsiella pneumoniae; settings: for colony counts at 1 h (phagocytosis), control treatments: AR-PCC only (5 μM, no anti-DNP) or anti-DNP antibody only, triplicate
Outline: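 Bacteria opsonized with DNP-PCC (5 μM, PBS-1% BSA, 1 h, 37 °C), then anti-DNP (1:1000, 1 h, 37 °C). They infected immortalised mouse BMDMs (RPMI, 10% serum) at MOI 50 for 0.5 h at 37 °C. After washing, gentamicin 100 μg ml−1 was added. At 1 h and 24 h, macrophages were lysed in 0.2% Triton X-100 and CFU plated on LB agar. Triplicate.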

2: L-to-A substitution analogue of cy(LLFFF) (ALFFF; macrocycle closed by azidolysine-propargylglycine cyclization; N-terminal Biotin-peg group) [Compound 2]
MrkA binding (ELISA signal) compared to unmodified cy(LLFFF), alanine scan ([1]; full-length MrkA, N-terminal Biotin-peg PCCs, Fig. 4A): Modestly lower binding

17: cy(LLFFF) with a hexa-arginine tag (RRRRRRLLFFF; LLFFF closed into a macrocycle by azidolysine-propargylglycine cyclization; N-terminal Biotin-peg group) [Compound 17]
binding of MrkA protein in mouse sera ([1]; MrkA protein at 250 nM in solutions of 10 and 100% mouse sera, Fig. 4B inset, listed as cy(LLFFF)+R6): bound MrkA protein in solutions of 10 and 100% mouse sera, albeit at lower levels versus in 0% serum; also recorded: binds MrkA protein in the context of sera | binding selectivity towards MrkA-expressing K. pneumoniae cells versus non-target bacteria [2]: similarly high selectivity

CC(C)C[C@@H]1NC(=O)[C@@H](NC(=O)CCOCCOCCOCCOCCOCCNC(=O)CCCC[C@@H]2SC[C@@H]3NC(=O)N[C@@H]32)Cc2cn(nn2)CCCC[C@@H](C(N)=O)NC(=O)[C@H](Cc2ccccc2)NC(=O)[C@H](Cc2ccccc2)NC(=O)[C@H](Cc2ccccc2)NC(=O)[C@H](CC(C)C)NC1=O [cy(LLFFF)] ({Biotin-PEG5}-[Pra]LLFFF[Lys(N3)]-NH2; triazole 1-7)
whole-cell ELISA signal (SAv-HRP, 450 nm) [2]: strong signals | binding selectivity towards MrkA-expressing K. pneumoniae cells versus non-target bacteria [2]: excellent binding selectivity | whole-cell ELISA signal (SAv-HRP, 450 nm) [3]: only weak signals | whole-cell ELISA binding, G-CAA versus LB culture [4]: bound K. pneumoniae cells regardless of MrkA-expression level | whole-cell ELISA signal (SAv-HRP, 450 nm) [5]: strong signals | whole-cell ELISA signal (SAv-HRP, 450 nm) [6]: ELISA intensities comparable to baseline | whole-cell ELISA signal (SAv-HRP, 450 nm) [7]: only weak signals

cy(HNGPT)-DNP (sidechain bridge or staple)
fluorescence intensity (Alexafluor 488 anti-DNP), flow cytometry ([8]; control AR-PCC at 50 μM plus anti-DNP, predominantly): < 1.0 × 10^1

cy(LLFFA) (sidechain bridge or staple)
whole-cell ELISA signal (SAv-HRP, 450 nm) [2]: low signals | whole-cell ELISA signal (SAv-HRP, 450 nm) [3]: low signals | whole-cell ELISA binding, G-CAA versus LB culture [4]: bound K. pneumoniae cells regardless of MrkA-expression level | whole-cell ELISA signal (SAv-HRP, 450 nm) [5]: much lower intensities | whole-cell ELISA signal (SAv-HRP, 450 nm) [6]: ELISA intensities comparable to baseline | whole-cell ELISA signal (SAv-HRP, 450 nm) [7]: low signals

cy(LLFFA)-DNP (sidechain bridge or staple)
colony counts at 1 h (phagocytosis), control treatments [9]: None of these treatments elicited phagocytosis above the basal level

cy(LLFFF)+R6-DNP (sidechain bridge or staple)
colony counts at 1 h (phagocytosis), control treatments [9]: None of these treatments elicited phagocytosis above the basal level

cy(LLFFF)-DNP (sidechain bridge or staple)
fluorescence (Alexafluor 488 anti-DNP), flow cytometry, versus controls ([8]; AR-PCC at 1 or 5 μM plus secondary antibody): much higher fluorescence | colony counts at 24 h (opsonophagocytic killing) ([9]; 24 h of incubation, AR-PCC 5 μM plus anti-DNP): little to no cell counts | colony counts at 1 h (phagocytosis), control treatments [9]: None of these treatments elicited phagocytosis above the basal level
